PDI inh = inhibitors of human protein disulfide isomerase | PDI insulin aggregation turbidity, A650, 90 min | hit rate 0.052% among 350,000 | P07237 | inhibition, % at 10 µM;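 active means mean inhibition across replicates of 30% or more, whatever share of single replicates reach that level; inconclusive means mean inhibition below 30% while every single replicate reaches 30%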
FGF22 binding = binders of recombinant human FGF22 by thermal shift. Q9HCT0. SYPRO orange fluorescence; percent of sucrose octasulfate shift, DMSO zero. activity (Tm shift, normalised), % at 9.99 µM. hit rate 1.5% among 340,000;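 active means mean Tm shift, scaled 0 neutral to 100 positive control, at about 1.3% or above, every replicate too, limit read from the data; inconclusive means no clear call, values can overlap the other calls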
Target sequence (Q9HCT0 whole entry, looked up): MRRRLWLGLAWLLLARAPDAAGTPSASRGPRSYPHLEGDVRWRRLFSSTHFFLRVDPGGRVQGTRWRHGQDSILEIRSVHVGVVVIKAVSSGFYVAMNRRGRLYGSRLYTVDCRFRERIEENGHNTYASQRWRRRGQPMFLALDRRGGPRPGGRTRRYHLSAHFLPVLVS
S100A4 MyoIIA = S100A4-myosin IIA interaction inhibition. P26447. S100A4/TAMRA-MyoIIA peptide fluorescence polarization. inhibition, % at 10.7 µM. hit rate 0.14% among 360,000;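 active means mean inhibition of at least 70% across replicates, with every replicate also reaching that level; inconclusive means mean inhibition reaches 70% but some replicates fall short; inactive means mean inhibition below 70%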
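Compound dosing: one dose per compound; test system: human S100A4 monomer with TAMRA-labelled myosin IIA peptide; probe or stimulus: TAMRA-labelled myosin IIA heavy-chain peptide probe, 5 nM; medium: HEPES buffer with Ca2+, pH 7.2; schedule: 5 min incubation before reading; benchmarks: neutral control DMSO, positive control TFP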
ERAP1 inh = inhibitors of human ERAP1 aminopeptidase. hit rate 0.15% among 340,000. recombinant ERAP1, Leu-AMC fluorescence, 60 min. inhibition, % at 10.7 µM. Q9NZ08. AID 652197;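 active means mean replicate inhibition of at least 30%, or all replicates individually reaching that 30% level; inactive means mean below 30% and not every replicate reaching it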;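 further: 0% = neutral control wells and 100% = L-leucinethiol positive control wells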
ERp5 block = blocks human ERp5 reductase activity on insulin | Q15084 | hit rate 0.05% among 350,000 | ERp5 insulin aggregation, absorbance 650 nm, 90 min | inhibition, % at 9.99 µM | AID 651711;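 active means mean replicate inhibition above about 25%, with every replicate also reaching it, limit read from the data, passing the limit was not always enough; inconclusive means only one of those two criteria met; inactive means neither criterion met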
Target sequence (Q15084 whole entry, looked up): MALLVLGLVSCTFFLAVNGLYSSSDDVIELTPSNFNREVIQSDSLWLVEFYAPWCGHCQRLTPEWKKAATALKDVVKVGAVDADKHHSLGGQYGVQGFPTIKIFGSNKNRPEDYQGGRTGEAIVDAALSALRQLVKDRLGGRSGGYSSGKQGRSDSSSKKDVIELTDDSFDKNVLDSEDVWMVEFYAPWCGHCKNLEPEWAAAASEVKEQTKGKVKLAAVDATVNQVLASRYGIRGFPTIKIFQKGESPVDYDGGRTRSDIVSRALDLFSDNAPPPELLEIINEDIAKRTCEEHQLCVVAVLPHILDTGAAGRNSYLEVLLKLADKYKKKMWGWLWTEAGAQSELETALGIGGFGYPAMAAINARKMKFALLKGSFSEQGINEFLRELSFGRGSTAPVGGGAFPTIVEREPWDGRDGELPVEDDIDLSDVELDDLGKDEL
* marks the source's active call; other numbers are inactive results; u = inconclusive; x = no result given. The entries come from a sample that favours hits as a whole.

SMILES | PDI inh | FGF22 binding | S100A4 MyoIIA | ERAP1 inh | ERp5 block
O=C(Nc1cc(Cl)ccc1N1CCOCC1)C1=COCCO1 | 8 | 0 | -6 | -5 | 0
COc1ccccc1NC(=S)N/N=C/c1ccc(O)cc1 | -5 | 1.5* | -1 | -3 | -2
Cc1ccc(NC(=O)O/N=C/c2ccc(F)cc2)cc1 | 14 | 0 | -1 | -2 | 1
CCc1ccc(NC(=O)CSc2nc3[nH]ncc3c(=O)[nH]2)cc1 | -2 | 43* | 5 | 7 | -3
Cc1ccc2c(c1)c1nnc(SCC(=O)Nc3cccc(Cl)c3C)nc1n2CC(=O)O | 13 | 1.7* | 0 | -6 | 0
C[C@@H]1CN([C@H](C)CO)C(=O)CCCn2cc(nn2)CO[C@H]1CN(C)C(=O)NC1CCCC1 | x | 1 | 2 | -4 | 5
Cc1cc(C)nc(NC(=S)Nc2ccc(Br)cc2Cl)c1 | -2 | 43* | -7 | 4 | 6
CO[C@@H]1CN(C)C(=O)c2ccc(NC(C)=O)cc2OC[C@@H](C)N(C(=O)C2CCOCC2)C[C@@H]1C | x | 0 | -31 | -1 | 1
C[C@H](CO)N1C[C@H](C)[C@H](CN(C)S(C)(=O)=O)Oc2ccc(NC(=O)Cc3ccccc3)cc2C1=O | x | 0 | -6 | -2 | -2
O=C(Nc1cccnc1)c1ccc(-c2cc(Cl)ccc2Cl)o1 | -5 | 43* | 3 | -10 | 2
CCCC#Cc1cnc2c(c1)C(=O)N([C@H](C)CO)C[C@@H](C)[C@H](CN(C)C(=O)Nc1ccc(OC)cc1)O2 | x | 0 | 2 | 1 | 4
Cc1nonc1CC(=O)N1CCCC(C(=O)c2cccc(C(F)(F)F)c2)C1 (configuration not stated) | 5 | 46* | -3 | 2 | 4
CC1CCC(N2CCNCC2)CC1 (configuration not stated) | -7 | 44* | -11 | 1 | 3
C[C@H]1CN([C@@H](C)CO)S(=O)(=O)c2ccc(-c3ccccc3)cc2O[C@@H]1CN(C)C(=O)C1CCCCC1 | x | 0 | 28 | 1 | -4
CN(C)S(=O)(=O)c1ccc(C(=O)NCCN2C(=O)S/C(=C\c3cccnc3)C2=O)cc1 | 1 | 43* | -1 | 1 | 0
CSc1ccccc1NC(=O)CO/N=C(\C)c1cc2ccccc2o1 | 3 | 0 | 0 | 8 | -3
CC(=O)OC1CCC2(C)C(=CCC3C2CCC2(C)C3CC3OC4(CCC(C)CN4)C(C)C32)C1 (configuration not stated) | x | 0 | -7 | -1 | 3
Cc1ccc(C2CC(C(F)F)n3ncc(C(=O)Nc4cnn(Cc5ccccc5C)c4)c3N2)cc1 (configuration not stated) | 9 | x | x | x | x
CCCn1c(N)c(Sc2ccc(C)cc2)c(=O)n(CCC)c1=O | 5 | 43* | -2 | 0 | -4
CCc1cccc(CC)c1NC(=S)NC(C)c1ccccc1 (configuration not stated) | -2 | 44* | 0 | 0 | -6
Cc1noc(C)c1S(=O)(=O)Nc1ccc2c(c1)CC(=O)N([C@@H](C)CO)C[C@H](C)[C@H](CN(C)S(=O)(=O)c1c(C)noc1C)O2 | x | 0 | -3 | -2 | 8
COc1cc(NS(=O)(=O)c2ccc(NC(=S)NC(C)=O)cc2)nc(OC)n1 | 6 | 0 | -1 | 5 | -5
O=C(C[C@@H]1C[C@H]2c3cc(NC(=O)c4ccc5c(c4)OCO5)ccc3O[C@H]2[C@@H](CO)O1)NCC1CC1 | x | 0 | 0 | 2 | -5
Cc1cc(NC(=O)CSc2nnc(C3COc4ccccc4O3)n2N)no1 (configuration not stated) | 1 | 43* | -6 | -3 | 4
CCOC(=O)N1CCN(C(=O)CSc2nnc(Cc3ccccc3)o2)CC1 | x | 43* | 0 | 0 | 2
SMILES | PDI inh | FGF22 binding | S100A4 MyoIIA | ERAP1 inh | ERp5 block
CC(C)[C@H](NC(=O)c1ccccc1F)C(=O)NNC(=O)c1cccs1 | 5 | 0 | -3 | 1 | -7
COC1OCC(O)C(OC(=O)c2ccccc2)C1OC(=O)c1ccccc1 (configuration not stated) | -1 | 43* | -4 | 3 | 3
Cc1ccc(S(=O)(=O)N/N=C/c2cc([N+](=O)[O-])ccc2O)cc1[N+](=O)[O-] | -2 | 44* | -3 | 0 | -4
O=C(OCC1OC(n2ccc(=O)[nH]c2=O)C(Cl)C1O)c1ccccc1 (configuration not stated) | -4 | 0 | -3 | 2 | -2
CC1(C)c2ccccc2-c2nc3ccccc3cc2C1N1CCOCC1 (configuration not stated) | 0 | 43* | -1 | 0 | -3
Cc1cccc(-c2oc3ccc(-c4ccc5c(c4)OCO5)cc3c2-c2ccc(OC3CCCCO3)cc2)c1 (configuration not stated) | 1 | 0 | 107* | -2 | -1
Cc1cccc(C)c1OCc1nnc(SCC(=O)O)n1-c1c(C)cccc1C | x | -1 | -2 | -2 | -3
Cc1nn(C)c2c1NC(=O)CS2 | -4 | 43* | -1 | 2 | -11
COCC(=O)NC[C@H]1[C@@H](c2ccc(C3=CCCC3)cc2)[C@@H](CO)N1C(=O)C1CC1 | x | x | x | x | -4
O=C(NCc1nnc(SCC(=O)N2CCN(c3ccccc3)CC2)o1)c1ccco1 | -3 | x | x | x | x
CC(=O)Nc1cccc(Nc2nc(-c3ccccc3F)nc3ccccc23)c1 | 25 | 43* | -5 | 10 | -3
O=C(C[C@H]1C[C@H]2c3cc(NC(=O)Nc4ccccc4F)ccc3O[C@H]2[C@H](CO)O1)NCCc1ccccc1 | x | 0 | 1 | 0 | 21
CCOC(=O)c1cc(N2CCCCC2)nc2ccccc12 | -1 | 0 | 1 | 3 | -2
C[C@H](CO)N1C[C@H](C)[C@H](CN(C)C(=O)Nc2ccc(C(F)(F)F)cc2)Oc2ccc(NC(=O)C3CCCCC3)cc2CC1=O | x | 0 | -1 | 0 | 0
COc1ccc(C(=O)C2CCCN(C(=O)c3cccnc3OC)C2)cc1F (configuration not stated) | -3 | 44* | 1 | 3 | -3
CN(CCC#N)C(=O)COC(=O)c1ccc(Cl)cc1O | -1 | 0 | -5 | -1 | 2
O=C1COc2ccc(S(=O)(=O)N3CCCCC3)cc2N1 | 3 | 0 | 2 | -1 | -3
Cc1nccc(-c2cccc(NC(=O)Nc3ccc(Cl)cc3)c2)n1 | 5 | 1.8* | 3 | 8 | 4
Cc1nnsc1C(=O)N/N=C/c1ccc2ccccc2c1O | 19 | x | x | x | x
O=C(CC1C(=O)N(Cc2ccccc2)C(=S)N1CCN1CCOCC1)Nc1ccc(F)cc1 (configuration not stated) | 1 | 0 | -6 | 1 | 9
O=C(NCc1ccccc1F)c1cccc(S(=O)(=O)N2CCCCC2)c1 | -7 | 0 | 3 | 6 | 8
CCOC(=O)CCCCC(=O)c1[nH]c(=O)[nH]c1Cn1ccnc1 | 0 | x | x | x | x
NC(=O)[C@H]1CC2(CC(c3cccc(NC(=O)COc4ccc(Cl)cc4)c3)=NO2)CN1C(=O)[C@H]1CCC(=O)N1 (some centres not stated) | -7 | 0 | -2 | 0 | 4
CC(=O)C1=C(O)C(=O)N(CCc2c[nH]c3ccccc23)C1c1ccccc1 (configuration not stated) | 21 | 0 | -4 | 5 | -7
Nc1cnccc1C(=O)O | -5 | 1 | 80* | -3 | 0
COCC(=O)N1CCCCN2[C@H](CO)[C@H](c3ccc(C#Cc4ccc(OC)cc4)cc3)[C@@H]2C1 | x | 1 | -7 | 3 | -3
COC(=O)c1ccc(/C=N/Nc2nc(N3CCCCC3)nc(N3CCCCC3)n2)cc1 | 4 | 44* | 2 | -5 | 2
CCOC(=O)N1CCN(Cc2c(NC(=O)c3ccco3)sc(C)c2C)CC1 | -4 | 44* | 0 | -2 | -8
CCC(O)c1cnc(OCc2ccccc2)nc1OCc1ccccc1 (configuration not stated) | 5 | 30* | 1 | -3 | -7
